≈ marks a conversion by molar mass, not a printed value.
Key:
[1] = Stability in phosphate buffer at pH 4.0 assessed as half life; type: physicochemical
Summary of the method: (§1)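 Hydrolytic decomposition was followed by ¹H NMR on 30 mg samples in D₂O, with spectra recorded periodically. Media were 1 M glycine (pH 5.75), PBS (pH 7.4, phosphate with NaCl), or 50 mM phosphate at pH 4.0 or 10.0. Buffers were made in H₂O, lyophilized and redissolved in D₂O. Low-field signals were integrated to give a rate constant k and a half-life.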

[2] = Stability in phosphate buffer at pH 10.0 assessed as half life; type: physicochemical; summary of the method: as §1
[3] = Stability in 1 M glycine solution at pH 5.8 assessed as half life; type: physicochemical; summary of the method: as §1
[4] = Stability in PBS at pH 7.4 assessed as half life; type: physicochemical; summary of the method: as §1
Vaccinia virus = assay: Antiviral activity against vaccinia virus; type: functional, organism-based; conditions: Orthopoxvirus vaccinia
Human betaherpesvirus 5 = assay: Antiviral activity against HCMV; type: functional, organism-based
Human alphaherpesvirus 3 = assay: Antiviral activity against VZV; type: functional, organism-based
Human alphaherpesvirus 1 = assay: Antiviral activity against HSV1; type: functional, organism-based
Human betaherpesvirus 6 = assay: Antiviral activity against HHV6; type: functional, organism-based
[5] = Stability in 1 M glycine solution assessed as half life; type: physicochemical; summary of the method: as §1
[6] = Stability in PBS assessed as half life; type: physicochemical; summary of the method: as §1
[7] = Cytotoxicity against HEL cells; type: cell-based; conditions: human

In the case of Nc1ncn(C[C@H](O)CO)c(=O)n1, the half-life [1] is reported as 17.8 days, the half-life [2] is reported as 10.3 days and the half-life [3] is reported as 15.8 days. It also gave a half-life [4] of 19.6 days.
With CCCCCCCCCCCCCCCCCCOP1(=O)CO[C@@H](Cn2cnc(N)nc2=O)CO1 (stereo not given in full) the EC50 (Vaccinia virus) was 0.037 µg/mL (≈ 0.0719 µM), the EC50 (Human betaherpesvirus 5) was ≤ 0.00014 µg/mL and the EC50 (Human alphaherpesvirus 3) was ≤ 0.00014 µg/mL. It also gave an EC50 (Human alphaherpesvirus 1) of 0.003 µg/mL (≈ 0.00583 µM) and an EC50 (Human betaherpesvirus 6) of 0.008 µg/mL (≈ 0.0155 µM).
In the case of NC(N)=NC(=O)NC[C@H]1COP(=O)(O)CO1, the half-life [5] is reported as 14.7 days, the half-life [6] is reported as 29.7 days and the CC50 [7] is reported as > 100 µg/mL. For the same compound, the MCC [7] was > 100 µg/mL.
In the case of NC(N)=NC(=O)NCCOCP(=O)(O)O, the half-life [5] is reported as 26.2 days, the half-life [6] is reported as 39.3 days and the CC50 [7] is reported as > 100 µg/mL. The MCC [7] was > 100 µg/mL.
In the case of NC(N)=NC(=O)NC[C@@H](COC=O)OCP(=O)(O)O, the half-life [5] is reported as 4.75 days, the half-life [6] is reported as 4.98 days and the CC50 [7] is reported as > 100 µg/mL. The MCC [7] was > 100 µg/mL.
In the case of NC(N)=NC(=O)NC[C@H](O)CO, the half-life [5] is reported as 16.1 days, the half-life [6] is reported as 19.6 days and the CC50 [7] is reported as > 100 µg/mL. The MCC [7] was > 100 µg/mL.

Source: ChEMBL document CHEMBL1158161, “Study of chemical stability of antivirally active 5-azacytosine acyclic nucleoside phosphonates using NMR spectroscopy” (Bioorg Med Chem, 2008)
